Results as given in ChEMBL document CHEMBL1153011, “Mechanism of unusual formation of 3-(5-phenyl-3H-[1,2,4]dithiazol-3-yl)chromen-4-ones and 4-oxo-4H-chromene-3-carbothioic acid N-phenylamides and their antimicrobial evaluation” (2009).
In brackets after ≈: the same amount, converted by molar mass. Activity calls are given as the source filed them. The calls are words filed in the database; no cut-off is given here.

What was measured:
Aspergillus niger = assay: Antifungal activity against Aspergillus niger MTCC 281 after 24 to 72 hrs by broth dilution method; assay type: functional
Outline: (§1)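 Fungi grown at 25 °C on Sabouraud dextrose agar. Compounds dissolved in DMSO (1/10) and tested at several concentrations in Sabouraud dextrose broth in tubes. Conidial suspension at final 1 × 10^5 CFU/ml, with growth and sterility control tubes. […] DMSO negative control; fluconazole positive control.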

Candida albicans = assay: Antifungal activity against Candida albicans MTCC 227 after 24 to 72 hrs by broth dilution method; assay type: functional; outline: as §1
Candida tropicalis = assay: Antifungal activity against Candida tropicalis MTCC 230 after 24 to 72 hrs by broth dilution method; assay type: functional; outline: as §1
Geotrichum candidum = assay: Antifungal activity against Geotrichum candidum MTCC 3993 after 24 to 72 hrs by broth dilution method; assay type: functional; outline: as §1
Shigella flexneri [1] = assay: Antibacterial activity against Shigella flexneri MTCC 1457 at 2.5 x 10^-5 ug/ml after 24 hrs by disk diffusion assay; assay type: functional; settings: MTCC 1457, 24 h, read-out: GI
Outline: (§2)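 Disk diffusion. 100 µl of 4-h nutrient-broth cultures spread on Mueller Hinton agar. Compounds in DMSO (1/10) applied to 8 mm paper disks. After 24 h at 37 °C, growth-inhibition zone diameter measured. DMSO negative control; chloramphenicol and ciprofloxacin positive controls.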

Staphylococcus aureus [2] = assay: Antibacterial activity against Staphylococcus aureus MTCC 740 at 5 x 10^-5 ug/ml after 24 hrs by disk diffusion assay; assay type: functional; settings: MTCC 740, 24 h, read-out: GI; outline: as §2
Shigella flexneri [3] = assay: Antibacterial activity against Shigella flexneri MTCC 1457 at 1 x 10^-4 ug/ml after 24 hrs by disk diffusion assay; assay type: functional; settings: MTCC 1457, 24 h, read-out: GI; outline: as §2
Staphylococcus aureus [4] = assay: Antibacterial activity against Staphylococcus aureus MTCC 740 after overnight incubation by broth dilution method; assay type: functional
Outline: (§3)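 Bacteria grown at 37 °C on nutrient agar. Compounds dissolved in DMSO (1/10) and tested in twofold serial dilutions in Mueller Hinton broth in tubes. Inoculum was a McFarland-standardized suspension, final 5 × 10^5 CFU/ml, with growth and sterility control tubes. Incubation overnight at 37 °C. MIC read by OD600 as the lowest concentration with no turbidity. DMSO negative control; chloramphenicol and ciprofloxacin positive controls.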

Staphylococcus aureus [5] = assay: Antibacterial activity against Staphylococcus aureus MTCC 740 at 1 x 10^-4 ug/ml after 24 hrs by disk diffusion assay; assay type: functional; settings: MTCC 740, 24 h, read-out: GI; outline: as §2
Shigella flexneri [6] = assay: Antibacterial activity against Shigella flexneri MTCC 1457 after overnight incubation by broth dilution method; assay type: functional; outline: as §3
Pseudomonas aeruginosa [7] = assay: Antibacterial activity against Pseudomonas aeruginosa MTCC 741 at 2.5 x 10^-5 ug/ml after 24 hrs by disk diffusion assay; assay type: functional, organism-based; outline: as §2
Pseudomonas aeruginosa [8] = assay: Antibacterial activity against Pseudomonas aeruginosa MTCC 741 at 5 x 10^-5 ug/ml after 24 hrs by disk diffusion assay; assay type: functional, organism-based; outline: as §2
Escherichia coli [9] = assay: Antibacterial activity against Escherichia coli MTCC 119 at 5 x 10^-5 ug/ml after 24 hrs by disk diffusion assay; assay type: functional; settings: MTCC 119, 24 h, read-out: GI; outline: as §2
Pseudomonas aeruginosa [10] = assay: Antibacterial activity against Pseudomonas aeruginosa MTCC 741 after overnight incubation by broth dilution method; assay type: functional; outline: as §3
Escherichia coli [11] = assay: Antibacterial activity against Escherichia coli MTCC 119 at 1 x 10^-4 ug/ml after 24 hrs by disk diffusion assay; assay type: functional; settings: MTCC 119, 24 h, read-out: GI; outline: as §2
Shigella flexneri [12] = assay: Antibacterial activity against Shigella flexneri MTCC 1457 at 5 x 10^-5 ug/ml after 24 hrs by disk diffusion assay; assay type: functional; settings: MTCC 1457, 24 h, read-out: GI; outline: as §2
Escherichia coli [13] = assay: Antibacterial activity against Escherichia coli MTCC 119 after overnight incubation by broth dilution method; assay type: functional; outline: as §3
Pseudomonas aeruginosa [14] = assay: Antibacterial activity against Pseudomonas aeruginosa MTCC 741 at 1 x 10^-4 ug/ml after 24 hrs by disk diffusion assay; assay type: functional, organism-based; outline: as §2
Staphylococcus aureus [15] = assay: Antibacterial activity against Staphylococcus aureus MTCC 740 at 2.5 x 10^-5 ug/ml after 24 hrs by disk diffusion assay; assay type: functional; settings: MTCC 740, 24 h, read-out: GI; outline: as §2
Escherichia coli [16] = assay: Antibacterial activity against Escherichia coli MTCC 119 at 2.5 x 10^-5 ug/ml after 24 hrs by disk diffusion assay; assay type: functional; settings: MTCC 119, 24 h, read-out: GI; outline: as §2

Row | Structure (SMILES) | MIC (Aspergillus niger) | MIC (Candida albicans) | MIC (Candida tropicalis) | MIC (Geotrichum candidum) | inhibition of growth at 25 pg/mL (Shigella flexneri [1]) | inhibition of growth at 50 pg/mL (Staphylococcus aureus [2]) | inhibition of growth at 0.0001 µg/mL (Shigella flexneri [3]) | MIC (Staphylococcus aureus [4]) | inhibition of growth at 0.0001 µg/mL (Staphylococcus aureus [5]) | MIC (Shigella flexneri [6]) | growth inhibition (GI) (Pseudomonas aeruginosa [7]) | growth inhibition (GI) (Pseudomonas aeruginosa [8]) | inhibition of growth at 50 pg/mL (Escherichia coli [9]) | MIC (Pseudomonas aeruginosa [10]) | inhibition of growth at 0.0001 µg/mL (Escherichia coli [11]) | inhibition of growth at 50 pg/mL (Shigella flexneri [12]) | MIC (Escherichia coli [13]) | growth inhibition (GI) (Pseudomonas aeruginosa [14]) | inhibition of growth at 25 pg/mL (Staphylococcus aureus [15]) | inhibition of growth at 25 pg/mL (Escherichia coli [16])
1 | OC(Cn1cncn1)(Cn1cncn1)c1ccc(F)cc1F [FLUCONAZOLE] | 49 mg/L (≈ 160 µM) | 24 mg/L (≈ 78.4 µM) | 25 mg/L (≈ 81.6 µM) | 9 mg/L (≈ 29.4 µM) | – | – | – | – | – | – | – | – | – | – | – | – | – | – | – | –
2 | O=c1c(C2N=C(c3ccccc3)SS2)coc2ccc(F)cc12 (stereo not given) | 50 mg/L (≈ 146 µM) | 30 mg/L (≈ 87.4 µM) | 42 mg/L (≈ 122 µM) | 32 mg/L (≈ 93.2 µM) | 28.4% | 23.9% | 100% | 205 mg/L (≈ 597 µM) | 48.8% | 80 mg/L (≈ 233 µM) | inactive | inactive | 12.3% | inactive | 80.9% | 62.3% | 120 mg/L (≈ 349 µM) | inactive | – | –
3 | O=C(N[C@H](CO)[C@H](O)c1ccc([N+](=O)[O-])cc1)C(Cl)Cl [CHLORAMPHENICOL] | – | – | – | – | – | – | – | 13.6 mg/L (≈ 42.1 µM) | – | 5.6 mg/L (≈ 17.3 µM) | – | – | – | 2.7 mg/L (≈ 8.36 µM) | – | – | 2.5 mg/L (≈ 7.74 µM) | – | – | –
4 | O=c1c(C2N=C(c3ccccc3)SS2)coc2cc(Cl)c(F)cc12 (stereo not given) | 90 mg/L (≈ 238 µM) | 40 mg/L (≈ 106 µM) | 28 mg/L (≈ 74.1 µM) | 5 mg/L (≈ 13.2 µM) | 48.3% | 68.7% | 100% | 72 mg/L (≈ 191 µM) | 100% | 52 mg/L (≈ 138 µM) | inactive | inactive | 14% | inactive | 30.5% | 98.5% | 350 mg/L (≈ 926 µM) | inactive | 32.9% | –
5 | O=c1c(C2N=C(c3ccccc3)SS2)coc2ccc(Cl)cc12 (stereo not given) | 125 mg/L (≈ 347 µM) | 28 mg/L (≈ 77.8 µM) | 28 mg/L (≈ 77.8 µM) | 30 mg/L (≈ 83.4 µM) | 27.3% | 51.5% | 100% | 98 mg/L (≈ 272 µM) | 100% | 90 mg/L (≈ 250 µM) | inactive | inactive | 49.6% | inactive | 100% | 55.8% | 100 mg/L (≈ 278 µM) | inactive | 26.4% | 22%
6 | O=c1c(C(=S)Nc2ccccc2)coc2ccccc12 | 90 mg/L (≈ 320 µM) | – | – | – | – | 76.2% | 100% | 70 mg/L (≈ 249 µM) | 100% | 92 mg/L (≈ 327 µM) | inactive | inactive | 85.5% | inactive | 100% | 55.3% | 62 mg/L (≈ 220 µM) | inactive | 35.6% | 38.5%
7 | O=c1c(C(=S)Nc2ccccc2)coc2ccc(F)cc12 | 120 mg/L (≈ 401 µM) | – | – | – | – | – | – | – | – | – | inactive | inactive | 73.8% | inactive | 100% | – | 68 mg/L (≈ 227 µM) | inactive | – | –
8 | O=c1c(C(=S)Nc2ccccc2)coc2cc(Cl)c(Cl)cc12 | – | 75 mg/L (≈ 214 µM) | – | – | 8.82% | 90.9% | 100% | 55 mg/L (≈ 157 µM) | 100% | 62 mg/L (≈ 177 µM) | inactive | inactive | 78.3% | inactive | 100% | 60.9% | 64 mg/L (≈ 183 µM) | inactive | 3.78% | 20.4%
9 | O=c1c(C(=S)Nc2ccccc2)coc2cc(Cl)ccc12 | 80 mg/L (≈ 253 µM) | 60 mg/L (≈ 190 µM) | 60 mg/L (≈ 190 µM) | – | – | 43.6% | 100% | 125 mg/L (≈ 396 µM) | 81% | 96 mg/L (≈ 304 µM) | inactive | inactive | 42.6% | inactive | 87.6% | 52.2% | 115 mg/L (≈ 364 µM) | inactive | – | –
10 | Cc1ccc2occ(C3N=C(c4ccccc4)SS3)c(=O)c2c1 (stereo not given) | 150 mg/L (≈ 442 µM) | 60 mg/L (≈ 177 µM) | 52 mg/L (≈ 153 µM) | 95 mg/L (≈ 280 µM) | 21% | 92.7% | 100% | 54 mg/L (≈ 159 µM) | 100% | 82 mg/L (≈ 242 µM) | inactive | inactive | 30% | inactive | 72.5% | 60.9% | 132 mg/L (≈ 389 µM) | inactive | 35% | –
11 | O=C(O)c1cn(C2CC2)c2cc(N3CCNCC3)c(F)cc2c1=O [CIPROFLOXACIN] | – | – | – | – | – | – | – | 0.9 mg/L (≈ 2.72 µM) | – | 1.4 mg/L (≈ 4.23 µM) | – | – | – | 1.8 mg/L (≈ 5.43 µM) | – | – | 1.2 mg/L (≈ 3.62 µM) | – | – | –
